Test results as given in ChEMBL document CHEMBL1649157, “Intracellular activity of antibiotics against Staphylococcus aureus in a mouse peritonitis model” (Antimicrob Agents Chemother, 2009).
In brackets after ≈: the same amount, converted by molar mass. Activity calls are given as the source filed them. The rule behind the calls is not given here.

Assays:
[1] = tested on: Staphylococcus aureus; assay: Antibacterial activity against Staphylococcus aureus E19977 by Etest; assay type: functional
[2] = tested on: Staphylococcus aureus; assay: Bactericidal activity against Staphylococcus aureus E19977 assessed as log reduction in cfu at 20 mg/liter after 24 hrs by time-kill study; assay type: functional, organism-based
Summary of the method: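 In vitro kinetic model simulating antibiotic elimination without inoculum change. Exponential-phase E19977 was added at a final 10^6.3 CFU/ml. Starting drug concentration matched the human free peak, with the human half-life simulated. Samples were plated on 5% blood agar at 0, 2, 4, 6, 8, 12 and 24 h, with growth controls in each run. Results are shown as mean and range, n = 2.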

[3] = tested on: Staphylococcus aureus; assay: Antibacterial activity against Staphylococcus aureus E19977 infected in NMRI mouse assessed as log reduction in intracellular bacterial cfu in peritoneum at 60 mg/kg, sc administered as single dose 3 hrs after infection measured after 4 hrs; assay type: functional, organism-based; set-up: dose 60 mg/kg
Summary of the method: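 NMRI mice were infected i.p. with S. aureus E19977 in 5% mucin. A single dose (60 mg/kg or 10 mg/kg) was given 1, 2 or 3 h after inoculation, four mice per group. Peritoneal wash was sampled after 4 h of treatment and separated into total, extracellular and intracellular counts by lysostaphin/centrifugation. Δlog10 CFU/ml was calculated against vehicle-treated mice infected for the same time (5, 6 or 7 h).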

[4] = tested on: Staphylococcus aureus; assay: Antibacterial activity against Staphylococcus aureus E19977 infected in NMRI mouse assessed as log reduction in extracellular bacterial cfu in peritoneum at 200 mg/kg, sc administered 2 hrs after infection evry 8 hrs as three-dose regimen measured after 19 hrs; assay type: functional; conditions: route subcutaneous
[5] = tested on: Staphylococcus aureus; assay: Antibacterial activity against Staphylococcus aureus E19977 infected in NMRI mouse assessed as log reduction in bacterial cfu in peritoneum at 200 mg/kg, sc administered 2 hrs after infection evry 8 hrs as three-dose regimen measured after 19 hrs; assay type: functional; conditions: route subcutaneous
Summary of the method: (§1)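 Female outbred NMRI mice (25 to 30 g) were infected i.p. with 0.5 ml of 10^7.7 CFU/ml S. aureus E19977 in 5% (wt/vol) mucin. The first dose was given 2 h after inoculation, either once or as three doses every 8 h, with four mice per group. Mice were euthanized 19 h after treatment onset and washed peritoneally with 2.0 ml saline. Total CFU were counted by duplicate spotting of 10-fold dilutions on 5% blood agar.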

[6] = tested on: Staphylococcus aureus; assay: Bactericidal activity against Staphylococcus aureus E19977 assessed as log reduction in cfu at 1.5 mg/liter upto 24 hrs by time-kill study; assay type: functional
Summary of the method: (§2)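 Clinical bacteremia isolate (penicillin-resistant, methicillin-susceptible). Exponential-phase bacteria were placed in an in vitro kinetic model that simulates drug elimination without changing the inoculum. The starting drug level matched the human free peak serum concentration after a single dose, with simulated human elimination half-life. Samples were taken at 0, 2, 4, 6, 8, 12 and 24 h, with growth controls in each run.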

[7] = tested on: Staphylococcus aureus; assay: Bactericidal activity against Staphylococcus aureus E19977 assessed as log reduction in cfu at 20 mg/liter upto 24 hrs by time-kill study; assay type: functional
Summary of the method: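 In vitro kinetic model: exponential-phase bacteria at a final 10^6.3 CFU/ml were exposed to a starting concentration set to the human free peak level. Elimination followed the simulated human half-life. Samples were taken at 0, 2, 4, 6, 8, 12 and 24 h and counted on 5% blood agar (detection limit 25 CFU/ml). Growth controls were included; n = 2.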

[8] = tested on: Staphylococcus aureus; assay: Bactericidal activity against Staphylococcus aureus E19977 assessed as log reduction in cfu at 2 mg/liter after 12 hrs by time-kill study; assay type: functional; summary of the method: as §2
[9] = tested on: Staphylococcus aureus; assay: Antibacterial activity against Staphylococcus aureus E19977 infected in NMRI mouse assessed as log reduction in bacterial cfu in peritoneum at 200 mg/kg, sc administered as single dose 2 hrs after infection measured between 4 to 19 hrs; assay type: functional; conditions: route subcutaneous; summary of the method: as §1
[10] = tested on: Staphylococcus aureus; assay: Antibacterial activity against Staphylococcus aureus E19977 infected in NMRI mouse assessed as log reduction in intracellular bacterial cfu in peritoneum at 200 mg/kg, sc administered 2 hrs after infection measured after 4 hrs; assay type: functional, organism-based; set-up: dose 200 mg/kg
Summary of the method: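 Dose–response in i.p.-infected NMRI mice (mucin adjuvant). Single doses of 200, 60, 30, 20 or 10 mg/kg were given 2 h after inoculation, with 4–16 mice per group. Peritoneal wash was sampled 4 h later and split by lysostaphin/centrifugation into total, extra- and intracellular counts, then expressed as Δlog10 CFU/ml against log dose. Vehicle controls were plotted as 0.3 mg/kg. Hill fit (variable slope); static dose interpolated.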

Question: How did the MIC [1] turn out when `Cc1onc(-c2c(Cl)cccc2Cl)c1C(=O)N[C@@H]1C(=O)N2[C@@H]1SC(C)(C)[C@@H]2C(=O)O` [DICLOXACILLIN] was run?
Answer: The MIC was 0.5 µg/mL (≈ 1.06 µM).

Question: What about the Activity [2] of the same molecule?
Answer: Its Activity is “inactive”.

Question: What about the Activity [3] of the same molecule?
Answer: The Activity was “inactive”.

Question: What about the FC [4] of the same molecule?
Answer: The FC was 2.

Question: What about the FC [5] of the same molecule?
Answer: The FC was 2.

Question: And the FC [6]?
Answer: The FC was 2.

Question: What about the FC [7] of the same molecule?
Answer: Its FC is >2.

Question: And the FC [8]?
Answer: The FC was 2.

Question: And the FC [9]?
Answer: Its FC is <1.

Question: What about the Activity [10] of the same molecule?
Answer: Its Activity is “inactive”.
